Assays:
db/db mice = experiment: 4-week repeated administration in db/db mice; format: in vivo; conditions: 4-week repeated oral dosing
Method in brief: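 Male db/db mice, 8 weeks old, 7 per group, allocated by HbA1c and blood glucose after a 16 h fast. Test compound given orally once daily for 28 days. HbA1c measured from tail-vein blood on days 0 and 28. Blood glucose checked twice weekly. Body weight taken daily. OGTT on day 29, 24 h after the last dose: glucose 2 g/kg, samples at −60, 0, 15, 30, 60 and 120 min. Mean±S.E.M.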

male C57BL/6 mice [1] = experiment: Oral glucose tolerance test in normoglycemic mice; format: in vivo
Method in brief: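 Male C57BL/6 mice, 8 weeks old, fasted 16 h. Test compound given orally 30 min before a glucose load of 2 g/kg (10 ml/kg). Tail-nick blood glucose read by glucose strip before loading and at 0, 15, 30, 60 and 120 min after. Glucose AUC0–120min calculated by the trapezoidal rule. n=6; mean±S.E.M.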

male C57BL/6 mice [2] = experiment: Total GLP-1 in plasma after glucose loading in normoglycemic mice; format: in vivo; conditions: 30 min after glucose loading
Method in brief: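 Fasted (16 h) 8-week-old male C57BL/6 mice, 7 per group, dosed orally with test compound or vehicle 30 min before a 2 g/kg glucose load. Plasma collected from the subclavian vein 30 min after loading. Total GLP-1 measured by multispecies ELISA. One-way ANOVA with Dunnett's test versus vehicle.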

mice = conditions: cited from earlier work
[3] = Pharmacokinetic profiles in male C57BL/6 mice; format: in vivo; conditions: for AUC(0-t): AUC0-24hr
male C57BL/6 mice [4] = experiment: Urinary glucose excretion over 24 h in normoglycemic mice; format: in vivo; conditions: single oral dose 3 mg/kg with 2 g/kg glucose, 24 h urine
Method in brief: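 Male C57BL/6 mice, 8 weeks old, 3 per group, allocated by body weight and fasted overnight. […] Urine collected in metabolism cages over 24 h. Urine volume and glucose measured by clinical chemistry analyser and normalised to body weight.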

human SGLT2 = target: T1, human SGLT2 (Homo sapiens, UniProt P31639); experiment: [14C]-AMG uptake inhibition in HEK293 cells stably expressing human SGLT2; format: cell-based; conditions: human SGLT2 vs human SGLT1, in vitro
T1 sequence (P31639 1-672): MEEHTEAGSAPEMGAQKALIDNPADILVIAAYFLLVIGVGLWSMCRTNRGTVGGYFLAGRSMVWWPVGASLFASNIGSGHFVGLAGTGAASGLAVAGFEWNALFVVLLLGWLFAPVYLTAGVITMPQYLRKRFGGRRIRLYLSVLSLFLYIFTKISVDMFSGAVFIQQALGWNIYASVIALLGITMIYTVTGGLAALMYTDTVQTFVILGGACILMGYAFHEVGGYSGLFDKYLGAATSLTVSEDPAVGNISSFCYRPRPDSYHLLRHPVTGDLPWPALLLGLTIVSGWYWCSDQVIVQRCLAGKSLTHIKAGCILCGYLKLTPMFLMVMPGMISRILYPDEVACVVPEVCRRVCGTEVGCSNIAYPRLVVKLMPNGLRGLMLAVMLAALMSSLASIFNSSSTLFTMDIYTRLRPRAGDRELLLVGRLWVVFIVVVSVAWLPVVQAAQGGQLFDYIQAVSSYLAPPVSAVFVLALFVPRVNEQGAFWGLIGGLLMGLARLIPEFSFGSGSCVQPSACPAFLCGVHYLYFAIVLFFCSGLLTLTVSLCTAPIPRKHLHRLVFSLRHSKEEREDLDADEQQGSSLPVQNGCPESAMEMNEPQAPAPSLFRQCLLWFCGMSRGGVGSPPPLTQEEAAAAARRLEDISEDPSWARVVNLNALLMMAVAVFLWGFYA

[5] = single oral 1 mg/kg 30 min before glucose 2 g/kg
[6] = male, C57BL/6, mouse, plasma, po
[7] = male, C57BL/6, mouse, plasma, po, 0.3 mg/kg, mice
[8] = male, C57BL/6, mouse, plasma, po, 1 mg/kg, mice

Row | Structure (SMILES) | change in body weight compared to vehicle-treated db/db mice (db/db mice) | effect on blood glucose increases during OGTT (male C57BL/6 mice [1]; [5]) | Total GLP-1 in plasma (male C57BL/6 mice [2]; single oral 1 mg/kg) [pM] | reduction of glucose reabsorption (mice; SGLT1 and SGLT2 double-knockout mice) [%] | inhibition of glucose reabsorption (mice; wild-type mice) [%] | Tmax [3, 6] [h] | half-life [3, 6] [h] | AUC(0-t) [3, 7] [ng·h/mL] | Cmax [3, 7] [ng/mL] | AUC(0-t) [3, 8] [ng·h/mL] | Cmax [3, 8] [ng/mL] | AUC(0-t) ([3]; male, C57BL/6, mouse, plasma, po, 3 mg/kg, mice) [ng·h/mL] | maximum plasma level ([3]; mice, single oral dose 0.1 mg/kg) [ng/mL] | area under the curve (AUC) of glucose tolerance, OGTT 120 min (male C57BL/6 mice [1]; single oral 0.3 mg/kg 30 min before glucose 2 g/kg) [mg·h/dL] | area under the curve (AUC) of glucose tolerance, OGTT 120 min (male C57BL/6 mice [1]; [5]) [mg·h/dL] | area under the curve (AUC) of glucose tolerance, OGTT 120 min (male C57BL/6 mice [1]; single oral 3 mg/kg 30 min before glucose 2 g/kg) [mg·h/dL] | Urinary glucose excretion (male C57BL/6 mice [4]) [mg/g body weight] | Total GLP-1 in plasma (male C57BL/6 mice [2]; single oral 0.3 mg/kg) [pM] | Total GLP-1 in plasma (male C57BL/6 mice [2]; single oral 3 mg/kg, 3 mg/kg) [pM] | selectivity for SGLT2 over SGLT1 (human SGLT2) [fold]
1 | CCOc1ccc(Cc2cc([C@@H]3O[C@H](CO)[C@@H](O)[C@H](O)[C@H]3O)ccc2Cl)cc1 [Dapagliflozin, (1S)-1,5-anhydro-1-C-{4-chloro-3-[(4-ethoxyphenyl)methyl]phenyl}-D-glucitol, reference compound] | did not induce a significant change in body weight | decreased blood glucose increases during OGTT | 15.5 ± 5.7 |  |  |  |  |  |  |  |  |  |  |  |  |  |  |  |  | 
2 | OC[C@H]1O[C@@H](c2ccc(Cl)c(Cc3ccc(O[C@H]4CCOC4)cc3)c2)[C@H](O)[C@@H](O)[C@@H]1O [Empagliflozin] |  |  |  | 100 | 56 |  |  |  |  |  |  |  |  |  |  |  |  |  |  | 
3 | CCc1ccc(Cc2cc([C@@H]3O[C@H](CO)[C@@H](O)[C@H](O)[C@H]3O)cc3c2CCC3)cc1 [HM41322, (2S,3R,4R,5S,6R)-2-[7-(4-ethylbenzyl)-2,3-dihydro-1H-inden-5-yl]-6-(hydroxymethyl)tetrahydro-2H-pyran-3,4,5-triol] | did not induce a significant change in body weight |  | 18.0 ± 5.0 |  |  | 0.5 | 3.1 | 473 | 142 | 1300 | 439 | 5460 | 142 | 303.3 ± 60.17 | 228.5 ± 16.96 | 170.7 ± 13.14 | 19.32±1.16 | 15.0 ± 6.6 | 34.2 ± 9.7 | 10

Source: paper PMC6315097 (The Korean Journal of Physiology & Pharmacology : Official …, 2018)
